According to ChEMBL document CHEMBL2157894, “Antileishmanial bis-arylimidamides: DB766 analogs modified in the linker region and bis-arylimidamide structure-activity relationships” (Bioorg Med Chem Lett, 2012):

Key:
Mus musculus [1] = assay: Toxicity in BALB/c mouse assessed as adverse effects at 30 mg/kg/day, ip administered for 5 days; type: organism-based; parameters: route intraperitoneal; settings: in vivo, 120 h
J774 = assay: Cytotoxicity against mouse J774 cells; type: cell-based
In short: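 J774 macrophages exposed to compounds; IC50 reported in nM as mean ± SD of at least three determinations.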

Leishmania amazonensis = assay: Antileishmanial activity against amastigote form of Leishmania amazonensis expressing beta-lactamase infected in CD1 mouse macrophages after 72 hrs by nitrocefin-based spectrophotometric analysis; type: functional, organism-based
In short: (§1)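 Intracellular amastigotes in macrophages; absorbance read-out with uninfected and infected control wells; IC50 from dose–response curves; mean ± SD of at least three determinations, each run in triplicate.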

Leishmania donovani [2] = assay: Antileishmanial activity against promastigote form of Leishmania donovani LV82 infected in BALB/c mouse assessed as reduction in liver parasitemia at 30 mg/kg/day, ip administered for 5 days starting 1 week post-infection measured after 2 weeks relative to untreated control; type: functional; parameters: scale not given: the % may be the effect or the level left; settings: route intraperitoneal
In short: (§2)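 Female BALB/c mice infected with L. donovani; treated daily for five days starting one week post infection, test agent ip in water, miltefosine orally at 10 mg/kg/day; liver parasitemia counted microscopically two weeks post infection; % reduction versus infected untreated controls; groups of four, mean ± SD; P<0.05 versus untreated.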

Leishmania donovani [3] = assay: Antileishmanial activity against amastigote form of Leishmania donovani LV82 expressing beta-lactamase infected in CD1 mouse macrophages after 72 hrs by nitrocefin-based spectrophotometric analysis; type: functional, organism-based; settings: LV82, 72 h; in short: as §1
[4] = Selectivity index, ratio of IC50 for mouse J774 cells to IC50 for Leishmania donovani; type: toxicity, cell-based; settings: J774 cells versus Leishmania donovani, read-out: Ratio IC50
In short: (§3)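 SI calculated as IC50 against J774 macrophages divided by IC50 against intracellular Leishmania, each IC50 from mean of at least three determinations.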

Mus musculus [5] = assay: Toxicity in BALB/c mouse assessed as hyperactivity at 30 mg/kg/day, ip measured from day 2 to 3; type: organism-based; parameters: route intraperitoneal; settings: in vivo
Mus musculus [6] = assay: Toxicity in BALB/c mouse assessed as tremors at 30 mg/kg/day, ip measured from day 2 to 3; type: organism-based; parameters: route intraperitoneal; settings: in vivo
[7] = Selectivity index, ratio of IC50 for mouse J774 cells to IC50 for Leishmania amazonensis; type: toxicity, cell-based; settings: J774 cells versus Leishmania amazonensis, read-out: Ratio IC50; in short: as §3
Mus musculus [8] = assay: Gastrointestinal toxicity in BALB/c mouse assessed as black and swollen stomach at 30 mg/kg, ip measured within 24 hrs by necroscopic analysis; type: organism-based; parameters: dose 30 mg/kg, route intraperitoneal; settings: in vivo
Mus musculus [9] = assay: Gastrointestinal toxicity in BALB/c mouse assessed as black and swollen colon at 30 mg/kg, ip measured within 24 hrs by necroscopic analysis; type: organism-based; parameters: dose 30 mg/kg, route intraperitoneal; settings: in vivo
Mus musculus [10] = assay: Gastrointestinal toxicity in BALB/c mouse assessed as black and swollen intestine at 30 mg/kg, ip measured within 24 hrs by necroscopic analysis; type: organism-based; parameters: dose 30 mg/kg, route intraperitoneal; settings: in vivo
Mus musculus [11] = assay: Toxicity in BALB/c mouse assessed as mortality at 30 mg/kg, ip measured within 24 hrs; type: organism-based; parameters: dose 30 mg/kg, route intraperitoneal; settings: in vivo
Leishmania donovani [12] = assay: Antileishmanial activity against promastigote form of Leishmania donovani LV82 infected in BALB/c mouse assessed as reduction in liver parasitemia at 10 mg/kg/day, po administered for 5 days relative to untreated control; type: functional; parameters: scale not given: the % may be the effect or the level left; in short: as §2

| Compound | IC50 (J774) | IC50 (Leishmania amazonensis) | IC50 (Leishmania donovani [3]) | selectivity ratio [4] | Activity (Mus musculus [5]) | Activity (Mus musculus [6]) | selectivity ratio [7] | also measured |
| --- | --- | --- | --- | --- | --- | --- | --- | --- |
| CC(C)Oc1cc(-c2ccc(-c3ccc(NC(=N)c4ccccn4)c(OC(C)C)c3)o2)ccc1NC(=N)c1ccccn1.CS(=O)(=O)O | 10000 nM | 290 nM | 26 nM | 385 |  |  |  | Activity (Mus musculus [1]): Non-toxic; Activity (Leishmania donovani [2]): 32% |
| COc1cc(NC(=N)c2ccccn2)ccc1-c1ccc(-c2ccc(NC(=N)c3ccccn3)cc2OC(C)C)o1.CS(=O)(=O)O | 14000 nM | 110 nM | 7 nM | 2000 | Toxic | Toxic | 127 |  |
| CS(=O)(=O)O.Cc1cc(NC(=N)c2ccccn2)ccc1-c1ccc(-c2ccc(NC(=N)c3ccccn3)cc2OC(C)C)o1 | 13000 nM | 49 nM | 21 nM | 619 | Toxic | Toxic | 265 |  |
| CC(C)Oc1cc(NC(=N)c2ccccn2)ccc1-c1ccc(-c2ccc(NC(=N)c3ccccn3)cc2F)o1.CS(=O)(=O)O | 27000 nM | 190 nM | 150 nM | 180 | Toxic | Toxic | 142 |  |
| CC(C)Oc1cc(NC(=N)c2ccccn2)ccc1-c1ccc(-c2ccc(NC(=N)c3ccccn3)cc2)o1.CS(=O)(=O)O | 11000 nM | 93 nM | 5.3 nM | 2080 |  |  | 115 | Activity (Mus musculus [8]): Toxic; Activity (Mus musculus [9]): Toxic; Activity (Mus musculus [10]): Toxic; Activity (Mus musculus [11]): Toxic |
| C[C@@H]1[C@H](O)[C@@H](C)/C=C/C=C/C=C/C=C/C=C/C=C/C=C/[C@H](O[C@@H]2O[C@H](C)[C@@H](O)[C@H](N)[C@@H]2O)C[C@@H]2O[C@](O)(C[C@@H](O)C[C@@H](O)[C@H](O)CC[C@@H](O)C[C@@H](O)CC(=O)O[C@H]1C)C[C@H](O)[C@H]2C(=O)O [AMPHOTERICIN B] |  |  | 45 nM |  |  |  |  |  |
| CCCCCCCCCCCCCCCCOP(=O)([O-])OCC[N+](C)(C)C [MILTEFOSINE] |  |  |  |  |  |  |  | Activity (Leishmania donovani [12]): 96% |
| COc1cc([C@@H]2c3cc4c(cc3[C@H](O)[C@H]3COC(=O)[C@H]23)OCO4)cc(OC)c1OC [PODOFILOX] | 18 nM |  |  |  |  |  |  |  |
